Laboratory results: ChEMBL document CHEMBL4130626, “α-Arylidene Diacylglycerol-Lactones (DAG-Lactones) as Selective Ras Guanine-Releasing Protein 3 (RasGRP3) Ligands” (J Med Chem, 2018)

Key:
[1] = target: T1, Ras guanyl-releasing protein 3 (Homo sapiens, UniProt Q8IV61); assay: Displacement of [3H]PDBu from full length MBP-tagged human RasGRP3 expressed in Escherichia coli BL21 (DE3) after 5 mins by scintillation counting
T1 sequence (Q8IV61 whole entry): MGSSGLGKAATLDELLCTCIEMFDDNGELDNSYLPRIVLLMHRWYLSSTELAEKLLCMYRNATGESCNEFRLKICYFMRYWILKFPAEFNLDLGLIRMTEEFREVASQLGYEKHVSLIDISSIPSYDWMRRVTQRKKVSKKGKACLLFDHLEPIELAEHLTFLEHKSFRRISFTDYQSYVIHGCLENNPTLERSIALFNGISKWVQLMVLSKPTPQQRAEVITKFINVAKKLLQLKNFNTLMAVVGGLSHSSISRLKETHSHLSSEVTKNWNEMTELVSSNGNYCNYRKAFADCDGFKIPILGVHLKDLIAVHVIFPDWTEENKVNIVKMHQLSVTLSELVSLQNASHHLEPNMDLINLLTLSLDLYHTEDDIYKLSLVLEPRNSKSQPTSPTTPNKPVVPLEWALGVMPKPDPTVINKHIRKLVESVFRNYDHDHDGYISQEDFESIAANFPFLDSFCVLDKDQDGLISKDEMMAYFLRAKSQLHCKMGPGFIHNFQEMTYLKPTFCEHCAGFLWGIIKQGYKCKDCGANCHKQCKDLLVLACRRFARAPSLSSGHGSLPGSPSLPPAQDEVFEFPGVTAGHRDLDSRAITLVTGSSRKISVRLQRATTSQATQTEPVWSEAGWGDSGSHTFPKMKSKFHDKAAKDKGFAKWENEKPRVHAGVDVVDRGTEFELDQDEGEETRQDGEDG
Outline: (§1)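 Competition of [3H]PDBu binding by polyethylene glycol precipitation, with 100 µg/ml phosphatidylserine and ≤0.003% Triton X-100, 5 min at 37 °C. Proteins: full-length purified human PKCα, PKCε; full-length RasGRP1; MBP-RasGRP3 from E. coli BL21(DE3) induced with 0.3 mM IPTG 6 h at room temperature. Ki mean ± SEM of ≥2 experiments, triplicate points.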

[2] = target: Protein kinase C alpha type (Homo sapiens, UniProt P17252); assay: Displacement of [3H]PDBu from full length recombinant human PKCalpha expressed in baculovirus expression system after 5 mins by scintillation counting; outline: as §1
[3] = target: T2, Protein kinase C epsilon type (Homo sapiens, UniProt Q02156); assay: Displacement of [3H]PDBu from full length recombinant human PKCepsilon expressed in baculovirus expression system after 5 mins by scintillation counting; outline: as §1
T2 sequence (Q02156 whole entry): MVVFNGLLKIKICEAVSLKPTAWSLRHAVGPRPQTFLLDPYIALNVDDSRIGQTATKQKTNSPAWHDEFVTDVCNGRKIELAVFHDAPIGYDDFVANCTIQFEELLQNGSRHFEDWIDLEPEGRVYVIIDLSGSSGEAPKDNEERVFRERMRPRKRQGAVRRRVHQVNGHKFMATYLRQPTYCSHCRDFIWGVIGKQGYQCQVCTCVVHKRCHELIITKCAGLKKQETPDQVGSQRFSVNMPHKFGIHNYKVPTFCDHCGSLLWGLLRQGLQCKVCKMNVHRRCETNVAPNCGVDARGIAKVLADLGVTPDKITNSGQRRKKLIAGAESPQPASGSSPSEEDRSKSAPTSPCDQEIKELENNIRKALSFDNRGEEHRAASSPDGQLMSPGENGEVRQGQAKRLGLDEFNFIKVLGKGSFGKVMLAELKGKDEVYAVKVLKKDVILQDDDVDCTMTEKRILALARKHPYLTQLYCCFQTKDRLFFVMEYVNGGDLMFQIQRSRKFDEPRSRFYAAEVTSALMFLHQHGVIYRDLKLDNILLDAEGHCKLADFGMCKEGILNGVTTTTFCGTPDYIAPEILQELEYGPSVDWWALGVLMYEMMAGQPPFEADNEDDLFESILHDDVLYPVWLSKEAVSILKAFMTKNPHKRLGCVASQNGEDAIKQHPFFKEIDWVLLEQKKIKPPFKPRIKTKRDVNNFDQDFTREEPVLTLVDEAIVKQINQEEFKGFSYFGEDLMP

[4] = organism: Homo sapiens; assay: Selectivity ratio of Ki for GST-tagged PKCalpha C1 domain to Ki for human RasGRP3 overexpressed in HEK-293 cells

Row | Ki [1] | Ki [2] | Ki [3] | SMILES | Ratio Ki [4]
1 | 25 nM | 439 nM | 672 nM | Cn1cc(/C=C2\CC(CO)(COC(=O)/C=C/c3ccccc3)OC2=O)c2ccccc21 (configuration not stated) | 
2 | 18.2 nM | 186 nM | 220 nM | CN(C)c1ccc(C(=O)OCC2(CO)C/C(=C\c3cn(C)c4ccccc34)C(=O)O2)cc1 (configuration not stated) | 
3 | 1.54 nM | 30.1 nM | 6.8 nM | COc1ccc(/C=C2\CC(CO)(COC(=O)c3ccc(Cl)cc3)OC2=O)cc1 (configuration not stated) | 
4 | 3.03 nM | 15.6 nM | 19.4 nM | CC(C)Cn1cc(/C=C2\CC(CO)(COC(=O)C(C)(C)C)OC2=O)c2ccccc21 (configuration not stated) | 
5 | 1.87 nM | 25.6 nM | 19.2 nM | CCCCn1cc(/C=C2\CC(CO)(COC(=O)C(C)(C)C)OC2=O)c2ccccc21 (configuration not stated) | 
6 | 5.07 nM | 39 nM | 41.5 nM | CC(C)CC(CC(C)C)C(=O)OCC1(CO)C/C(=C\c2cn(C)c3ccccc23)C(=O)O1 (configuration not stated) | 
7 |  |  |  | CN(C)c1ccc(C(=O)OCC2(CO)C/C(=C\c3ccc([N+](=O)[O-])cc3)C(=O)O2)cc1 (configuration not stated) | 90
8 | 69.7 nM | 2310 nM | 3410 nM | Cn1cc(/C=C2\CC(CO)(COC(=O)/C=C/c3ccccn3)OC2=O)c2ccccc21 (configuration not stated) | 
9 | 1.09 nM | 72 nM | 10.1 nM | COc1ccc(/C=C2\CC(CO)(COC(=O)C(C)(C)C)OC2=O)cc1 (configuration not stated) | 
10 | 89.7 nM | 1190 nM | 199 nM | COc1ccc(C(=O)OCC2(CO)C/C(=C\c3ccccn3)C(=O)O2)cc1 (configuration not stated) | 
11 | 1.67 nM | 28.8 nM | 8.17 nM | CC(C)(C)C(=O)OCC1(CO)C/C(=C\c2csc3ccccc23)C(=O)O1 (configuration not stated) | 
12 | 0.53 nM | 13.6 nM | 2.57 nM | CC(C)(C)C(=O)OCC1(CO)C/C(=C\c2ccc(Cl)cc2)C(=O)O1 (configuration not stated) | 
13 | 26.5 nM | 446 nM | 380 nM | COc1ccc(C(=O)OCC2(CO)C/C(=C\c3cn(C)c4ccccc34)C(=O)O2)cc1 (configuration not stated) | 
14 | 7.22 nM | 184 nM | 131 nM | Cn1nc(/C=C2\CC(CO)(COC(=O)C(C)(C)C)OC2=O)c2ccccc21 (configuration not stated) | 
15 | 11.7 nM | 62.5 nM | 73.3 nM | CC(C)(C)C(=O)OCC1(CO)C/C(=C/c2coc3ccccc23)C(=O)O1 (configuration not stated) | 
16 | 29 nM | 383 nM | 92.3 nM | O=C1OC(CO)(COC(=O)c2ccc(Cl)cc2)C/C1=C\c1ccccn1 (configuration not stated) | 
17 | 3.58 nM | 29 nM | 60.6 nM | CC(C)(C)C(=O)OCC1(CO)C/C(=C\c2cn(CC3CC3)c3ccccc23)C(=O)O1 (configuration not stated) | 
18 | 2.69 nM | 25.2 nM | 6.51 nM | O=C1OC(CO)(COC(=O)c2ccc(Cl)cc2)C/C1=C\c1ccc(Cl)cc1 (configuration not stated) | 
19 | 2.15 nM | 31.3 nM | 42 nM | Cn1cc(/C=C2\CC(CO)(COC(=O)C3CCC(C(C)(C)C)CC3)OC2=O)c2ccccc21 (configuration not stated) | 
20 | 4.32 nM | 79.1 nM | 104 nM | Cn1cc(/C=C2/CC(CO)(COC(=O)C(C)(C)C)OC2=O)c2cc(Cl)ccc21 (configuration not stated) | 
21 | 4.76 nM | 249 nM | 208 nM | COc1ccc2c(c1)c(/C=C1\CC(CO)(COC(=O)C(C)(C)C)OC1=O)cn2C (configuration not stated) | 

Row | Ki [1] | Ki [2] | Ki [3] | SMILES | Ratio Ki [4]
22 | 0.84 nM | 31.7 nM | 42.8 nM | CCCC(CCC)C(=O)OCC1(CO)C/C(=C\c2cn(C)c3ccccc23)C(=O)O1 (configuration not stated) | 
23 | 2.8 nM | 114 nM | 35.3 nM | CC(C)(C)C(=O)OCC1(CO)C/C(=C\c2coc3ccccc23)C(=O)O1 (configuration not stated) | 
24 | 7.48 nM | 128 nM | 18.2 nM | COc1ccc(C(=O)OCC2(CO)C/C(=C\c3ccc(N(C)C)cc3)C(=O)O2)cc1 (configuration not stated) | 
25 | 1.81 nM | 25.4 nM | 6.39 nM | CN(C)c1ccc(/C=C2\CC(CO)(COC(=O)c3ccc(Cl)cc3)OC2=O)cc1 (configuration not stated) | 
26 | 4.17 nM | 84.7 nM | 13.4 nM | COc1ccc(/C=C2\CC(CO)(COC(=O)c3ccc(OC)cc3)OC2=O)cc1 (configuration not stated) | 
27 | 271 nM | 1480 nM | 328 nM | CN(C)c1ccc(C(=O)OCC2(CO)C/C(=C\c3ccccn3)C(=O)O2)cc1 (configuration not stated) | 
28 | 3490 nM | > 30000 nM | > 30000 nM | Cn1cc(/C=C2\CC(CO)(COC(=O)C(C)(C)C)OC2=O)c2cc([N+](=O)[O-])ccc21 (configuration not stated) | 
29 |  |  |  | COc1ccc(C(=O)OCC2(CO)C/C(=C\c3ccc([N+](=O)[O-])cc3)C(=O)O2)cc1 (configuration not stated) | 20
30 | 2.73 nM | 30.4 nM | 9.5 nM | CN(C)c1ccc(C(=O)OCC2(CO)C/C(=C\c3ccc(Cl)cc3)C(=O)O2)cc1 (configuration not stated) | 
31 | 2.86 nM | 112 nM | 98.2 nM | Cn1cc(/C=C2\CC(CO)(COC(=O)C3CCCCC3)OC2=O)c2ccccc21 (configuration not stated) | 
32 | 11.2 nM | 146 nM | 208 nM | Cn1cc(/C=C2\CC(CO)(COC(=O)c3ccc(Cl)cc3)OC2=O)c2ccccc21 (configuration not stated) | 
33 | 7 nM | 82.2 nM | 18.3 nM | COc1ccc(/C=C2\CC(CO)(COC(=O)c3ccc(N(C)C)cc3)OC2=O)cc1 (configuration not stated) | 
34 | 1.01 nM | 42.3 nM | 39.3 nM | Cn1cc(/C=C2\CC(CO)(COC(=O)C(C)(C)C)OC2=O)c2cc(Cl)ccc21 (configuration not stated) | 
35 | 1390 nM | > 30000 nM | > 30000 nM | Cn1cc(/C=C2/CC(CO)(COC(=O)C(C)(C)C)OC2=O)c2cc([N+](=O)[O-])ccc21 (configuration not stated) | 
36 | 26.8 nM | 252 nM | 39.4 nM | CN(C)c1ccc(/C=C2\CC(CO)(COC(=O)c3ccc(N(C)C)cc3)OC2=O)cc1 (configuration not stated) | 
37 | 4.26 nM | 37 nM | 12.5 nM | CC(C)(C)C(=O)OCC1(CO)C/C(=C/c2csc3ccccc23)C(=O)O1 (configuration not stated) | 
38 | 1.07 nM | 65.9 nM | 7.87 nM | CN(C)c1ccc(/C=C2\CC(CO)(COC(=O)C(C)(C)C)OC2=O)cc1 (configuration not stated) | 
39 | 2.25 nM | 27.6 nM | 7.1 nM | COc1ccc(C(=O)OCC2(CO)C/C(=C\c3ccc(Cl)cc3)C(=O)O2)cc1 (configuration not stated) | 
40 | 5.3 nM | 135 nM | 122 nM | CCCCCCC(=O)OCC1(CO)C/C(=C\c2cn(C)c3ccccc23)C(=O)O1 (configuration not stated) | 
41 | 15.7 nM | 375 nM | 780 nM | Cn1cc(/C=C/C(=O)OCC2(CO)C/C(=C\c3cn(C)c4ccccc34)C(=O)O2)c2ccccc21 (configuration not stated) | 
42 | 192 nM | 3640 nM | 1120 nM | CC(C)(C)C(=O)OCC1(CO)C/C(=C\c2ccccn2)C(=O)O1 (configuration not stated) | 
